Results from ChEMBL document CHEMBL5316288, “Synthetic Strategies for Improving Solubility: Optimization of Novel Pyrazolo[1,5-a]pyrimidine CFTR Activator That Ameliorates Dry Eye Disease” (J Med Chem, 2023).
Converted amounts (≈) assume the structure as drawn.

Key:
[1] = Tmax in New Zealand White Rabbit conjunctiva at 0.1 mg per eye, TOP and measured upto 72 hrs by LC-MS/MS analysis; assay type: ADME, tissue-based, Oryctolagus cuniculus; conditions: in vivo, topical_or_ocular
Method in brief: (§1)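 Male New Zealand White rabbits each received a single topical eye drop of 0.1 mg/eye, formulated in 5% polyoxyl 35 castor oil in sodium phosphate buffer. Plasma, tear, cornea, conjunctiva and retina were sampled from one eye at 0.5, 1, 4, 8, 12, 24, 48 and 72 h. Levels were measured by LC-MS/MS in tear and tissue homogenates. Parameters came from non-compartmental analysis of composite means, n = 3.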

[2] = Cmax in New Zealand White Rabbit eye tear at 0.1 mg per eye, TOP and measured upto 72 hrs by LC-MS/MS analysis; assay type: ADME, tissue-based, Oryctolagus cuniculus, Secretion of lacrimal gland; design: time < 72 hrs, dose 0.1 mg, route top; conditions: in vivo, topical_or_ocular; method in brief: as §1
[3] = Cytotoxicity against human Conjunctival epithelial cells assessed as reduction in cell viability at 30 uM incubated for 48 hrs with medium changed every 12 hrs by MTS assay; assay type: toxicity, cell-based
Method in brief: (§2)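 Immortalized human corneal or conjunctival epithelial cells were plated and, after 24 h, exposed to 30 μM compound for 48 h. DMSO served as control and 0.01% Triton X-100 as the lysis control. Medium and compound were renewed every 12 h. Viability was read by MTS, 1 h incubation, absorbance at 490 nm; n = 3.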

[4] = AUClast in New Zealand White Rabbit conjunctiva at 0.1 mg per eye, TOP and measured upto 72 hrs by LC-MS/MS analysis; assay type: ADME, tissue-based, Oryctolagus cuniculus; design: time < 72 hrs, dose 0.1 mg, route top; conditions: topical or ocular; method in brief: as §1
[5] = Tlast in New Zealand White Rabbit conjunctiva at 0.1 mg per eye, TOP and measured upto 72 hrs by LC-MS/MS analysis; assay type: ADME, tissue-based, Oryctolagus cuniculus; conditions: in vivo, topical_or_ocular; method in brief: as §1
[6] = AUC (0 to 24 hrs) in New Zealand White Rabbit conjunctiva at 0.1 mg per eye, TOP and measured upto 72 hrs by LC-MS/MS analysis; assay type: ADME, tissue-based, Oryctolagus cuniculus; design: dose 0.1 mg, time < 72 hrs, route top; conditions: topical or ocular; method in brief: as §1
[7] = Tlast in New Zealand White Rabbit cornea at 0.1 mg per eye, TOP and measured upto 72 hrs by LC-MS/MS analysis; assay type: ADME, tissue-based, Oryctolagus cuniculus; conditions: in vivo, topical_or_ocular; method in brief: as §1
[8] = Half life in New Zealand White Rabbit conjunctiva at 0.1 mg per eye, TOP and measured upto 72 hrs by LC-MS/MS analysis; assay type: ADME, tissue-based, Oryctolagus cuniculus; conditions: in vivo, topical_or_ocular; method in brief: as §1
[9] = AUClast in New Zealand White Rabbit eye tear at 0.1 mg per eye, TOP and measured upto 72 hrs by LC-MS/MS analysis; assay type: ADME, tissue-based, Oryctolagus cuniculus, Secretion of lacrimal gland; design: dose 0.1 mg, time < 72 hrs, route top; conditions: in vivo, topical_or_ocular; method in brief: as §1
[10] = Half life in New Zealand White Rabbit cornea at 0.1 mg per eye, TOP and measured upto 72 hrs by LC-MS/MS analysis; assay type: ADME, tissue-based, Oryctolagus cuniculus; conditions: in vivo, topical_or_ocular; method in brief: as §1
[11] = Cmax in New Zealand White Rabbit conjunctiva at 0.1 mg per eye, TOP and measured upto 72 hrs by LC-MS/MS analysis; assay type: ADME, tissue-based, Oryctolagus cuniculus; design: dose 0.1 mg, time < 72 hrs, route top; conditions: topical or ocular; method in brief: as §1
[12] = AUC (0 to 24 hrs) in New Zealand White Rabbit eye tear at 0.1 mg per eye, TOP and measured upto 72 hrs by LC-MS/MS analysis; assay type: ADME, tissue-based, Oryctolagus cuniculus, Secretion of lacrimal gland; design: dose 0.1 mg, time < 72 hrs, route top; conditions: in vivo, topical_or_ocular; method in brief: as §1
[13] = Tmax in New Zealand White Rabbit cornea at 0.1 mg per eye, TOP and measured upto 72 hrs by LC-MS/MS analysis; assay type: ADME, tissue-based, Oryctolagus cuniculus; conditions: in vivo, topical_or_ocular; method in brief: as §1
[14] = Tlast in New Zealand White Rabbit eye tear at 0.1 mg per eye, TOP and measured upto 72 hrs by LC-MS/MS analysis; assay type: ADME, tissue-based, Oryctolagus cuniculus, Secretion of lacrimal gland; conditions: in vivo, topical_or_ocular; method in brief: as §1
[15] = AUClast in New Zealand White Rabbit cornea at 0.1 mg per eye, TOP and measured upto 72 hrs by LC-MS/MS analysis; assay type: ADME, tissue-based, Oryctolagus cuniculus; design: dose 0.1 mg, time < 72 hrs, route top; conditions: topical or ocular; method in brief: as §1
[16] = Half life in New Zealand White Rabbit eye tear at 0.1 mg per eye, TOP and measured upto 72 hrs by LC-MS/MS analysis; assay type: ADME, tissue-based, Oryctolagus cuniculus, Secretion of lacrimal gland; conditions: in vivo, topical_or_ocular; method in brief: as §1
[17] = AUC (0 to infinity) in New Zealand White Rabbit cornea at 0.1 mg per eye, TOP and measured upto 72 hrs by LC-MS/MS analysis; assay type: ADME, tissue-based, Oryctolagus cuniculus; design: time < 72 hrs, dose 0.1 mg, route top; conditions: topical or ocular; method in brief: as §1
[18] = Cmax in New Zealand White Rabbit cornea at 0.1 mg per eye, TOP and measured upto 72 hrs by LC-MS/MS analysis; assay type: ADME, tissue-based, Oryctolagus cuniculus; design: dose 0.1 mg, time < 72 hrs, route top; conditions: topical or ocular; method in brief: as §1
[19] = AUC (0 to infinity) in New Zealand White Rabbit eye tear at 0.1 mg per eye, TOP and measured upto 72 hrs by LC-MS/MS analysis; assay type: ADME, tissue-based, Oryctolagus cuniculus, Secretion of lacrimal gland; design: time < 72 hrs, dose 0.1 mg, route top; conditions: in vivo, topical_or_ocular; method in brief: as §1
[20] = AUC (0 to 24 hrs) in New Zealand White Rabbit cornea at 0.1 mg per eye, TOP and measured upto 72 hrs by LC-MS/MS analysis; assay type: ADME, tissue-based, Oryctolagus cuniculus; design: dose 0.1 mg, time < 72 hrs, route top; conditions: topical or ocular; method in brief: as §1
[21] = Solubility of compound in PBS at 7.5 at 0.5 mg/ml incubated for 90 mins by LC-MS/MS analysis; assay type: physicochemical; conditions: PBS, pH 7.5
Method in brief: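 Thermodynamic solubility: compound at 0.5 mg/mL in isotonic phosphate-buffered saline, pH 7.5, vortexed for 90 min. The solution was then filtered sequentially through 0.45, 1.2 and 5.0 μm filters. Concentration was measured by LC-MS/MS against a ≥6-point internal-standard calibration curve (weighted 1/x linear or quadratic) and back-calculated.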

[22] = AUC (0 to infinity) in New Zealand White Rabbit conjunctiva at 0.1 mg per eye, TOP and measured upto 72 hrs by LC-MS/MS analysis; assay type: ADME, tissue-based, Oryctolagus cuniculus; design: time < 72 hrs, dose 0.1 mg, route top; conditions: topical or ocular; method in brief: as §1
[23] = Cytotoxicity against human Corneal epithelial cells assessed as reduction in cell viability at 30 uM incubated for 48 hrs with medium changed every 12 hrs by MTS assay; assay type: toxicity, cell-based; method in brief: as §2

COc1ccc(-c2ccnc3cc(C(=O)N4CCN(C(=O)c5ccccc5)[C@@H](C)C4)nn23)cc1OC
Tmax [1]: 0.5 h | Cmax [2]: 749 ng/mL | Activity [3]: Non-Toxic | AUC(0-t) at 72 h [4]: 9820 ng·h/mL | Tlast [5]: 72 h | AUC(0-t) at 72 h [6]: 4730 ng·h/mL | Tlast [7]: 72 h | t1/2 [8]: 40.6 h | AUClast [9]: 16573 ng·h/mL | t1/2 [10]: 23.1 h | Cmax [11]: 793 ng/mL | AUC [12]: 7952 ng·h/mL | Tmax [13]: 0.5 h | Tlast [14]: 72 h | AUC(0-t) at 72 h [15]: 28300 ng·h/mL | t1/2 [16]: 29.8 h | AUC(0-inf) [17]: 35800 ng·h/mL | Cmax [18]: 7840 ng/mL | AUC [19]: 18750 ng·h/mL | AUC(0-t) at 72 h [20]: 19400 ng·h/mL | solubility thermodynamic at 1.5 h [21]: 134 µM (≈ 65.3 µg/mL) | AUC(0-inf) [22]: 13700 ng·h/mL | Activity [23]: Non-Toxic
